Key:
[1] = tested on: Human immunodeficiency virus 1; assay: (§1) Antiviral activity against Human immunodeficiency virus type-1; format: functional, organism-based
How it was run: (§2)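 Cell-protection read-out: HSV-1 Kos strain on MRC-5 cells, HSV-2 G strain on MRC-5 cells, HIV-1 IIIb strain on MT-4 cells. Cells infected at MOI 0.02, then immediately plated with serial compound dilutions. After 4 days of incubation at 36 °C, viable cells were counted by MTT. […].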

[2] = tested on: Human alphaherpesvirus 1; assay: Antiviral activity against Herpes simplex virus type-1 (HSV-1).; format: functional, organism-based; how it was run: as §2
[3] = tested on: Human alphaherpesvirus 2; assay: Antiviral activity against Herpes simplex virus type-2 (HSV-2).; format: functional, organism-based; how it was run: as §2
[4] = tested on: L1210; assay: Cytotoxicity against L1210 cells.; format: functional, cell-based; conditions: Mus musculus
[5] = tested on: KB; assay: Cytotoxicity against KB cells.; format: functional, cell-based; conditions: Homo sapiens
[6] = tested on: Human immunodeficiency virus 1; assay: as §1

SMILES | EC50 [1] | IC50 [1] | EC50 [2] | IC50 [2] | EC50 [3] | IC50 [3] | IC50 [4] | IC50 [5] | EC50 [6]
C=C[C@]1(CO)O[C@@H](n2ccc(N)nc2=O)C[C@@H]1O | 8.6 nM | 180 nM | > 350 µM | > 350 µM | > 350 µM | > 350 µM | 21 µM | > 350 µM | 
N#C[C@]1(CO)O[C@@H](n2ccc(=O)[nH]c2=O)[C@H](O)[C@@H]1O |  |  |  |  |  |  | > 350 µM | > 350 µM | 
N#C[C@]1(CO)O[C@@H](n2ccc(N)nc2=O)C[C@@H]1O | 1.2 nM | 170 nM | 3.6 µM | > 350 µM | 21 µM | > 350 µM | 0.33 µM | > 350 µM | 
Cc1cn([C@H]2C[C@H](N=[N+]=[N-])[C@@H](CO)O2)c(=O)[nH]c1=O [ZIDOVUDINE] |  | 3200 nM |  |  |  |  |  |  | 4.1 nM
C#C[C@]1(CO)O[C@@H](n2ccc(N)nc2=O)[C@H](O)[C@@H]1O |  |  |  |  |  |  | > 350 µM | > 350 µM | 
Nc1ccn([C@H]2C[C@H](O)[C@@](/C=C/Cl)(CO)O2)c(=O)n1 | 2100 nM | 4600 nM | > 350 µM | > 350 µM | > 350 µM | > 350 µM | 200 µM | > 350 µM | 
N#C[C@]1(CO)O[C@@H](n2ccc(N)nc2=O)[C@H](O)[C@@H]1O |  |  |  |  |  |  | > 350 µM | > 350 µM | 
CC[C@]1(CO)O[C@@H](n2ccc(N)nc2=O)C[C@@H]1O | 13 nM | 770 nM | > 350 µM | > 350 µM | > 350 µM | > 350 µM | 55 µM | > 350 µM | 
C#C[C@]1(CO)O[C@@H](n2ccc(N)nc2=O)C[C@@H]1O | 2.2 nM | 160 nM | 200 µM | > 350 µM | > 350 µM | > 350 µM |  |  | 
Nc1nc2c(ncn2COCCO)c(=O)[nH]1 [ACYCLOVIR] |  |  | 0.36 µM | > 350 µM | 1.1 µM | > 350 µM |  |  | 
C[C@]1(CO)O[C@@H](n2ccc(N)nc2=O)C[C@@H]1O | 62 nM | 62 nM | 3.1 µM | 260 µM | 0.58 µM | 260 µM | 0.16 µM | > 350 µM | 
C#C[C@]1(CO)O[C@@H](n2ccc(=O)[nH]c2=O)[C@H](O)[C@@H]1O |  |  |  |  |  |  | > 350 µM | > 350 µM | 
